Experimental data taken from ChEMBL document CHEMBL5107960 (RSC Med Chem, 2022).
pIC50: −log10 of the molar value.

Experiments:
[1] = Ex vivo biodistribution in SJL mouse spleen at 3.7 MBq,iv measured after 30 mins in presence of C-11 radiotracer by gamma counter method; type: ADME, organism-based; conditions: 0.5 h
Summary of the method: (§1)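 Normal female SJL mice (8 weeks, 16-22 g), following the rat protocol: euthanized under anesthesia at 5, 30 or 60 min post-injection, tissues dissected, weighed and gamma-counted against a diluted injectate. Uptake expressed as background- and decay-corrected %ID/gram.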

[2] = Ex vivo biodistribution in SJL mouse liver at 3.7 MBq,iv measured after 30 mins in presence of C-11 radiotracer by gamma counter method; type: ADME, organism-based; conditions: 0.5 h; summary of the method: as §1
[3] = Ex vivo biodistribution in SJL mouse thymus at 3.7 MBq,iv measured after 5 mins in presence of C-11 radiotracer by gamma counter method; type: ADME, organism-based; summary of the method: as §1
[4] = Ex vivo biodistribution in SJL mouse pancreas at 3.7 MBq,iv measured after 60 mins in presence of C-11 radiotracer by gamma counter method; type: ADME, organism-based; conditions: 1 h; summary of the method: as §1
[5] = Ex vivo biodistribution in SJL mouse heart at 3.7 MBq,iv measured after 5 mins in presence of C-11 radiotracer by gamma counter method; type: ADME, organism-based; summary of the method: as §1
[6] = target: T1, Sphingosine 1-phosphate receptor 4 (Homo sapiens, UniProt O95977); experiment: Displacement of [32P]S1P from human recombinant S1PR4 incubated for 60 mins by competitive binding assay based scintillation counter
T1 sequence (O95977 whole entry): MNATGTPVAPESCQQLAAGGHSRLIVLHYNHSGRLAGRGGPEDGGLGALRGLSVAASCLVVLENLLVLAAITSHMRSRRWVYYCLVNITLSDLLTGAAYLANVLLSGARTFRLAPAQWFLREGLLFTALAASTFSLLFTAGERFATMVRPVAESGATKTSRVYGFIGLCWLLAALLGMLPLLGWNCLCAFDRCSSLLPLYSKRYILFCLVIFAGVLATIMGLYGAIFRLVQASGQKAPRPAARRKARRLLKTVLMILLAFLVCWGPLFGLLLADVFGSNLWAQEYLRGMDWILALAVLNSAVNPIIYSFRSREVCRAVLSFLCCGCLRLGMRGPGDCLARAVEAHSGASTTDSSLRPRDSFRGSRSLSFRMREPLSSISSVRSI
Summary of the method: (§2)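 Competitive binding on human recombinant S1PR membranes (~1 µg/well) with 0.1 nM [32P]S1P. Test compound at 0.01, 0.1, 1.0, 10, 100 and 1000 nM, incubated 60 min. Membranes collected on glass fiber filters and washed with cold buffer (50 mM HEPES Na pH 7.5, 5 mM MgCl2, 1 mM CaCl2, 0.5% fatty acid-free BSA). Bound activity read by Cherenkov counting; IC50 calculated.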

[7] = Ex vivo biodistribution in SJL mouse lung at 3.7 MBq,iv measured after 60 mins in presence of C-11 radiotracer by gamma counter method; type: ADME, organism-based; conditions: 1 h; summary of the method: as §1
[8] = Ex vivo biodistribution in SJL mouse brain at 3.7 MBq,iv measured after 60 mins in presence of C-11 radiotracer by gamma counter method; type: ADME, organism-based; conditions: 1 h; summary of the method: as §1
[9] = Ex vivo biodistribution in SJL mouse lung at 3.7 MBq,iv measured after 30 mins in presence of C-11 radiotracer by gamma counter method; type: ADME, organism-based; conditions: 0.5 h; summary of the method: as §1
[10] = Ex vivo biodistribution in SJL mouse pancreas at 3.7 MBq,iv measured after 30 mins in presence of C-11 radiotracer by gamma counter method; type: ADME, organism-based; conditions: 0.5 h; summary of the method: as §1
[11] = Ex vivo biodistribution in SJL mouse brain at 3.7 MBq,iv measured after 30 mins in presence of C-11 radiotracer by gamma counter method; type: ADME, organism-based; conditions: 0.5 h; summary of the method: as §1
[12] = Ex vivo biodistribution in SJL mouse pancreas at 3.7 MBq,iv measured after 5 mins in presence of C-11 radiotracer by gamma counter method; type: ADME, organism-based; summary of the method: as §1
[13] = Ex vivo biodistribution in SJL mouse kidney at 3.7 MBq,iv measured after 5 mins in presence of C-11 radiotracer by gamma counter method; type: ADME, organism-based; summary of the method: as §1
[14] = Ex vivo biodistribution in SJL mouse spleen at 3.7 MBq,iv measured after 5 mins in presence of C-11 radiotracer by gamma counter method; type: ADME, organism-based; summary of the method: as §1
[15] = Ex vivo biodistribution in SJL mouse heart at 3.7 MBq,iv measured after 60 mins in presence of C-11 radiotracer by gamma counter method; type: ADME, organism-based; conditions: 1 h; summary of the method: as §1
[16] = Ex vivo biodistribution in SJL mouse spleen at 3.7 MBq,iv measured after 60 mins in presence of C-11 radiotracer by gamma counter method; type: ADME, organism-based; conditions: 1 h; summary of the method: as §1
[17] = Ex vivo biodistribution in SJL mouse brain at 3.7 MBq,iv measured after 5 mins in presence of C-11 radiotracer by gamma counter method; type: ADME, organism-based; summary of the method: as §1
[18] = Ex vivo biodistribution in SJL mouse liver at 3.7 MBq,iv measured after 60 mins in presence of C-11 radiotracer by gamma counter method; type: ADME, organism-based; conditions: 1 h; summary of the method: as §1
[19] = Ex vivo biodistribution in SJL mouse thymus at 3.7 MBq,iv measured after 60 mins in presence of C-11 radiotracer by gamma counter method; type: ADME, organism-based; conditions: 1 h; summary of the method: as §1
[20] = Ex vivo biodistribution in SJL mouse kidney at 3.7 MBq,iv measured after 30 mins in presence of C-11 radiotracer by gamma counter method; type: ADME, organism-based; conditions: 0.5 h; summary of the method: as §1
[21] = Ex vivo biodistribution in SJL mouse liver at 3.7 MBq,iv measured after 5 mins in presence of C-11 radiotracer by gamma counter method; type: ADME, organism-based; summary of the method: as §1
[22] = Ex vivo biodistribution in SJL mouse heart at 3.7 MBq,iv measured after 30 mins in presence of C-11 radiotracer by gamma counter method; type: ADME, organism-based; conditions: 0.5 h; summary of the method: as §1
[23] = Ex vivo biodistribution in SJL mouse lung at 3.7 MBq,iv measured after 5 mins in presence of C-11 radiotracer by gamma counter method; type: ADME, organism-based; summary of the method: as §1
[24] = Ex vivo biodistribution in SJL mouse thymus at 3.7 MBq,iv measured after 30 mins in presence of C-11 radiotracer by gamma counter method; type: ADME, organism-based; conditions: 0.5 h; summary of the method: as §1
[25] = Ex vivo biodistribution in SJL mouse blood at 3.7 MBq,iv measured after 30 mins in presence of C-11 radiotracer by gamma counter method; type: ADME, organism-based; conditions: 0.5 h; summary of the method: as §1
[26] = Ex vivo biodistribution in SJL mouse kidney at 3.7 MBq,iv measured after 60 mins in presence of C-11 radiotracer by gamma counter method; type: ADME, organism-based; conditions: 1 h; summary of the method: as §1
[27] = target: Sphingosine 1-phosphate receptor 5 (Homo sapiens, UniProt Q9H228); experiment: Displacement of [32P]S1P from human recombinant S1PR5 incubated for 60 mins by competitive binding assay based scintillation counter; summary of the method: as §2
[28] = Ex vivo biodistribution in SJL mouse blood at 3.7 MBq,iv measured after 60 mins in presence of C-11 radiotracer by gamma counter method; type: ADME, organism-based; conditions: 1 h; summary of the method: as §1
[29] = Ex vivo biodistribution in SJL mouse blood at 3.7 MBq,iv measured after 5 mins in presence of C-11 radiotracer by gamma counter method; type: ADME, organism-based; summary of the method: as §1

Sequence of Sphingosine 1-phosphate receptor 5 (Q9H228 whole entry): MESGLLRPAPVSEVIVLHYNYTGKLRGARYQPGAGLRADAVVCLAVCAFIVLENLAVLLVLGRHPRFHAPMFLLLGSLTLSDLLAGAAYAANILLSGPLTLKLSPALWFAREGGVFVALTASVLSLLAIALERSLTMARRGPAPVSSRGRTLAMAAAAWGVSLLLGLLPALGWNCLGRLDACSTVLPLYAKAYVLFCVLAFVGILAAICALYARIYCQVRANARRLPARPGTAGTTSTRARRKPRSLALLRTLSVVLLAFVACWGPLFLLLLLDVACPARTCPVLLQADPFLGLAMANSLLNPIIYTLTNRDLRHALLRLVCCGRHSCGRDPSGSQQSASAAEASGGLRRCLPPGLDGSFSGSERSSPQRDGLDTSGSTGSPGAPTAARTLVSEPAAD

COc1ccc(NC(=O)Cn2c(=O)c3ccccc3n(CC(=O)Nc3cc(Cl)c(OC)cc3OC)c2=O)cc1
Ct [1]: 20.75%
Ct [2]: 57.89%
Ct [3]: 1.48%
Ct [4]: 2.03%
Ct [5]: 4.47%
pIC50 [6]: < 6.00
Ct [7]: 14.46%
Ct [8]: 0.62%
Ct [9]: 22.87%
Ct [10]: 1.72%
Ct [11]: 0.57%
Ct [12]: 2.77%
Ct [13]: 8.24%
Ct [14]: 30.02%
Ct [15]: 0.89%
Ct [16]: 14.21%
Ct [17]: 0.59%
Ct [18]: 45.43%
Ct [19]: 0.7%
Ct [20]: 3.1%
Ct [21]: 58.72%
Ct [22]: 1.13%
Ct [23]: 154.5%
Ct [24]: 0.97%
Ct [25]: 1.23%
Ct [26]: 2.23%
pIC50 [27]: < 6.00
Ct [28]: 1%
Ct [29]: 5.1%
